These results are taken from ChEMBL document CHEMBL1127060 (1993).

The species named for assay [1] is Oryctolagus cuniculus. In words: Tested for contraction of rabbit saphenous artery produced by 1 uM alpha,beta-MeATP at 37 degree C. The assay is classed as functional.
For assay [2], the species on record is Cavia porcellus. In words: Tested for contraction of guinea pig isolated urinary bladder detrusor muscle at 37 degree C; Not active. To be noted: Muscle tissue. Format: functional.
The species entered for assay [3] is Oryctolagus cuniculus. Description: Tested for relaxation of carbachol-contracted rabbit aorta at 37 degree C; Not active. Format: functional.
For assay [4], the species on record is Cavia porcellus. In words: Tested for relaxation of carbachol-contracted guinea pig taenia coli at 37 degree C; Significantly less potent than ATP. The assay is classed as functional.
Assay [5] is filed under the species Oryctolagus cuniculus. Description: Tested for relaxation of carbachol-contracted rabbit mesenteric artery at 37 degree C; Not active. The assay is classed as functional.
For assay [6], the species on record is Cavia porcellus. Description: Tested for contraction of guinea pig vas deferens at 37 degree C; Not active. Format: functional.
A short description of assay [7]: Agonism at turkey erythrocyte P2Y receptor. The assay is classed as functional, Meleagris gallopavo. The essentials: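 Turkey erythrocytes labeled 18–24 h at 37 °C with 2-[3H]myo-inositol in inositol-free DMEM; ghosts made by hypotonic lysis (5 mM Na phosphate pH 7.4, 5 mM MgCl2, 1 mM EGTA). PLC assay: ~175 μg protein ghosts, 1 μM GTPγS, Hepes pH 7.0 medium with 424 μM CaCl2, 2 mM EGTA; 5 min, 30 °C; total [3H]inositol phosphates by anion exchange; K0.5 averaged from 3–8 curves.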

For assay [8], the species on record is Oryctolagus cuniculus. Description: Tested for relaxation of carbachol-contracted rabbit mesenteric artery at 37 degree C; More potent than or equal to 2MeSATP. Format: functional.
The species named for assay [9] is Cavia porcellus. Description: Tested for contraction of guinea pig isolated urinary bladder detrusor muscle at 37 degree C; Less potent than or equal to ATP. To be noted: Muscle tissue. The assay is classed as functional.
The species named for assay [10] is Cavia porcellus. In words: Tested for relaxation of carbachol-contracted guinea pig taenia coli at 37 degree C; More potent than or equal to ATP. The assay is classed as functional.
For assay [11], the species on record is Cavia porcellus. Description: Tested for relaxation of carbachol-contracted guinea pig taenia coli at 37 degree C; Less potent than or equal to ATP. The assay is classed as functional.
The species entered for assay [12] is Oryctolagus cuniculus. In words: Tested for relaxation of carbachol-contracted rabbit mesenteric artery at 37 degree C; Potency equal to 2MeSATP. The assay is classed as functional.
For assay [13], the species on record is Cavia porcellus. In words: Tested for contraction of guinea pig vas deferens at 37 degree C; Potency equal to ATP. The assay is classed as functional.
The species entered for assay [14] is Oryctolagus cuniculus. In words: Tested for contraction of rabbit saphenous artery produced by 1 uM alpha,beta-MeATP at 37 degree C; Potency equal to ATP. Format: functional.
For assay [15], the species on record is Cavia porcellus. Description: Tested for contraction of guinea pig isolated urinary bladder detrusor muscle at 37 degree C; Potency equal to ATP. The assay is classed as functional. To be noted: Muscle tissue.
For assay [16], the species on record is Cavia porcellus. Description: Tested for relaxation of carbachol-contracted guinea pig taenia coli at 37 degree C. The assay is classed as functional. The essentials: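 Carbachol-precontracted guinea pig taenia coli segments in 37 °C organ baths with oxygenated Krebs solution. Tension changes were recorded in response to increasing nucleotide concentrations. At least two determinations. Responses were expressed as % relaxation of the carbachol-induced contraction and reported as pD2. ATP was tested on every preparation.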

The species named for assay [17] is Oryctolagus cuniculus. Description: Tested for relaxation of carbachol-contracted rabbit aorta at 37 degree C; Potency equal to 2MeSATP. Format: functional.
Assay [18] is filed under the species Oryctolagus cuniculus. Description: Tested for contraction of rabbit saphenous artery produced by 1 uM alpha,beta-MeATP at 37 degree C; Not active. Format: functional.
The species named for assay [19] is Cavia porcellus. Description: Tested for contraction of guinea pig vas deferens at 37 degree C; Less potent than or equal to ATP. Format: functional.
The species named for assay [20] is Oryctolagus cuniculus. In words: Tested for relaxation of carbachol-contracted rabbit mesenteric artery at 37 degree C; Less potent than or equal 2MeSATP. The assay is classed as functional.
The species named for assay [21] is Oryctolagus cuniculus. In words: Tested for relaxation of carbachol-contracted rabbit aorta at 37 degree C; More potent than or equal to 2MeSATP. The assay is classed as functional.
For assay [22], the species on record is Cavia porcellus. Description: Tested for relaxation of carbachol-contracted guinea pig taenia coli at 37 degree C; Potency equal to ATP. Format: functional.

Several values for one entry are separate records, joined by “and”; a condition that tells them apart may be missing. Equal entries are not always repeated. Activity calls are given as the source filed them. The calls are words filed in the database; no cut-off is given here. A value given as a limit tells only on which side of the number the result lay.

`C=CCCCCSc1nc(NC)c2ncn(C3O[C@H](COP(=O)(O)O)[C@@H](O)[C@H]3O)c2n1` (stereo partly drawn): the Relative activity in the assay listed under Oryctolagus cuniculus [1] is 6.7%; in the assay filed under Cavia porcellus [4], “Partially active”. Moreover, the Relative activity entry in the assay listed under Cavia porcellus [2], in the assay filed under Oryctolagus cuniculus [3], in the assay listed under Oryctolagus cuniculus [5] and in the assay listed under Cavia porcellus [6] was “inactive” in each case. For the same compound, the “K 0.5” value in [7] is reported as greater than 100000 nM.

Turning to `C=CCCCCSc1nc(NC)c2ncn(C3O[C@H](COP(=O)(O)OP(=O)(O)OP(=O)(O)O)[C@@H](O)[C@H]3O)c2n1` (stereo partly drawn), the Relative activity in the assay listed under Oryctolagus cuniculus [8] is 5.6 and 6; in the assay filed under Cavia porcellus [9], “Partially active”; in the assay filed under Cavia porcellus [10], 7.2; in the assay listed under Oryctolagus cuniculus [1], 1.5%. Further, the Relative activity result in the assay filed under Cavia porcellus [6] was “inactive”. Also, in [7], the “K 0.5” value was found to be 26 nM.

For the compound `N#CCCCCCCSc1nc(N)c2ncn(C3O[C@H](COP(=O)(O)O)[C@@H](O)[C@H]3O)c2n1` (stereo partly drawn), the Relative activity in the assay listed under Oryctolagus cuniculus [8] turned out to be 6.2; in the assay listed under Oryctolagus cuniculus [1] it was 4.5%; in the assay filed under Cavia porcellus [11], 4.4. The Relative activity result in the assay listed under Cavia porcellus [2] and in the assay listed under Cavia porcellus [6] was “inactive” in each case. In addition, the “K 0.5” value in assay [7] stood at 37000 nM.

On to `Nc1ncnc2c1ncn2[C@@H]1O[C@H](COP(=O)(O)OP(=O)(O)OP(=O)(O)O)[C@@H](O)[C@H]1O` [ADENOSINE TRIPHOSPHATE], for which the Relative activity came out at 6 in the assay filed under Oryctolagus cuniculus [12], 3.5 in the assay listed under Cavia porcellus [13], 6.2 in the assay listed under Cavia porcellus [16] and 4.5 in the assay filed under Oryctolagus cuniculus [17]. The Relative activity entry in the assay filed under Oryctolagus cuniculus [14] and in the assay filed under Cavia porcellus [15] was “Active” each time. The “K 0.5” value in assay [7] is recorded as 2800 nM.

Take `Nc1nc(SCCc2ccc([N+](=O)[O-])cc2)nc2c1ncn2C1O[C@H](COP(=O)(O)O)[C@@H](O)[C@H]1O` (stereo partly drawn): the Relative activity entry in the assay listed under Oryctolagus cuniculus [18] is “inactive”. The Relative activity result in the assay filed under Cavia porcellus [19] is “Partially active”; in the assay listed under Cavia porcellus [9], “Partially active”; in the assay listed under Oryctolagus cuniculus [20], 5.4; in the assay filed under Oryctolagus cuniculus [21] it was 6.1; in the assay listed under Cavia porcellus [22] it was 6.5. For the same compound, the “K 0.5” value in assay [7] was 3000 nM.
